Experiment [1] addresses T1, Legumain (Homo sapiens) (UniProt Q99538).
T1 sequence (whole entry): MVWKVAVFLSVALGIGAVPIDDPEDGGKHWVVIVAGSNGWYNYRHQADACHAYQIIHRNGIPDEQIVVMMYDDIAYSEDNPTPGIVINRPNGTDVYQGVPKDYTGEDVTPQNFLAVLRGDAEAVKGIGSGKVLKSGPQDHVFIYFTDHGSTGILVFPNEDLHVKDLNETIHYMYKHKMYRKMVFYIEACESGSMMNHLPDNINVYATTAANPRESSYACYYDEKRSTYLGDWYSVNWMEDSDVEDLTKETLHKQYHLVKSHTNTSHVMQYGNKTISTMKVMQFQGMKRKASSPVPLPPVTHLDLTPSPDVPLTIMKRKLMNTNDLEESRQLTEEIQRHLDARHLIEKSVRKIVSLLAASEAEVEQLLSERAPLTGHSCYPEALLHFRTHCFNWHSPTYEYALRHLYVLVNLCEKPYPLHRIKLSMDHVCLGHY
The experiment is described as follows: Binding affinity to human purified legumain assessed as protein labeling. The note with it: tested as the 125I-labelled form.

The target of the next experiment is T2, Legumain (Mus musculus) (UniProt O89017).
T2 sequence (whole entry): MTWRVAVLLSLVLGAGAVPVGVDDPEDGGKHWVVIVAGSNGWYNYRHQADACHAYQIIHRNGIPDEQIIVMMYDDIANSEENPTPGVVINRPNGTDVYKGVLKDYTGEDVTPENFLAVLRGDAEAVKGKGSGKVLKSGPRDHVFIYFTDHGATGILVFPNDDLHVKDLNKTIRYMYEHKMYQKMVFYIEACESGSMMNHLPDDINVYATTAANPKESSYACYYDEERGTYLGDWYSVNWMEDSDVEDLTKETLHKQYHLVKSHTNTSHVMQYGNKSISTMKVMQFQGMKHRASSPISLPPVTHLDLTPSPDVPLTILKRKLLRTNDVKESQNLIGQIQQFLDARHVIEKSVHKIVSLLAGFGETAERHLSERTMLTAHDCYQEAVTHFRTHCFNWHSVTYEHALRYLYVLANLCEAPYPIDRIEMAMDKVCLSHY
The experiment is described as follows: Binding affinity to legumain in mouse spleen lysates assessed as protein labeling at 10 uM after 30 mins by SDS-PAGE based affinity blotting. It counts as tissue-based. The note with it: tested as the 125I-labelled form.

Experiment [2] deals with T1, Legumain (Homo sapiens). The experiment is described as follows: Binding affinity to legumain in human 2.2.93 cells assessed as protein labeling at 10 uM after 30 mins by SDS-PAGE based affinity blotting. In kind it is cell-based. The note with it: tested as the 125I-labelled form. In outline: (§1)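 B cell lines (2.2.93, 8.1.6, Raji) and Jurkat T cell pellets were lysed in 50 mM citrate phosphate, 1% CHAPS, 0.5% Triton, 5 mM DTT for 10 min on ice, then spun at 14,000g for 15 min at 4 °C. Lysates were set to 1 mg/ml in citrate phosphate pH 5.8, 0.1% CHAPS, 5 mM DTT and labeled for 30 min at 37 °C. Read-out was SDS-PAGE and biotin affinity blot.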

Experiment [3] deals with T1, Legumain (Homo sapiens). The experiment can be described thus: Binding affinity to legumain in human 8.1.6 cells assessed as protein labeling at 10 uM after 30 mins by SDS-PAGE based affinity blotting. As to conditions: tested as the 125I-labelled form. It counts as cell-based. In outline: as §1
Experiment [4] concerns the target T1, Legumain (Homo sapiens). The experiment is described as follows: Binding affinity to legumain in human Raji cells assessed as protein labeling at 10 uM after 30 mins by SDS-PAGE based affinity blotting. In kind it is cell-based. The note with it: tested as the 125I-labelled form. In outline: as §1
The target of experiment [5] is T1, Legumain (Homo sapiens). The experiment is described as follows: Binding affinity to legumain in human Jurkat T cells assessed as protein labeling at 10 uM after 30 mins by SDS-PAGE based affinity blotting. In kind it is cell-based. As to conditions: tested as the 125I-labelled form. In outline:
as §1

Experiment [6] concerns the target T1, Legumain (Homo sapiens). The experiment is described as follows: Binding affinity to legumain in human 8.1.6 cells assessed as protein labeling at 10 uM after 30 mins immunoprecipitation. In kind it is cell-based. As to conditions: tested as the 125I-labelled form. The procedure, abridged: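 8.1.6 B cell lysate at 1 mg/ml in citrate phosphate pH 5.8, 0.1% CHAPS, 5 mM DTT was labeled with probe for 30 min at 37 °C. Legumain was then immunoprecipitated with polyclonal anti-legumain antisera. Input, pellet and supernatant were probed for biotinylated proteins.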

Experiment [7] deals with T3, Caspase-3 (Homo sapiens) (UniProt P42574).
T3 sequence (whole entry): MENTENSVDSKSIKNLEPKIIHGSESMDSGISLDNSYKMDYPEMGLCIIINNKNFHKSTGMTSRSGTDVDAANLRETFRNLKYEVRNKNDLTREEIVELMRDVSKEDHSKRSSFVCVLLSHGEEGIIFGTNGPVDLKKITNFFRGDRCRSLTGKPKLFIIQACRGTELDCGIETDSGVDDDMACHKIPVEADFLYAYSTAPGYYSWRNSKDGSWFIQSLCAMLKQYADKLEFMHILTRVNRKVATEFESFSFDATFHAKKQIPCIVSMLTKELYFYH
The experiment is described as follows: Binding affinity to human recombinant caspase 3 assessed as protein labeling by SDS-PAGE based affinity blotting. As to conditions: tested as the 125I-labelled form.

Another experiment addresses T4, Caspase-6 (Homo sapiens) (UniProt P55212).
T4 sequence (whole entry): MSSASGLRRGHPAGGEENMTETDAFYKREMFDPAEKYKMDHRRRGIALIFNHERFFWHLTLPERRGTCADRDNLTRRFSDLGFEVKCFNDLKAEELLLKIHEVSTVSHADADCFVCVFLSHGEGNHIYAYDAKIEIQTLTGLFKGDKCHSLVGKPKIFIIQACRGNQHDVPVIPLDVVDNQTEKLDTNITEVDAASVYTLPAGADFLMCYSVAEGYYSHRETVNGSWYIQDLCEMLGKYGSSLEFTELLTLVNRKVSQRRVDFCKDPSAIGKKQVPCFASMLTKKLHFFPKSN
The experiment can be described thus: Binding affinity to human recombinant caspase 6 assessed as protein labeling by SDS-PAGE based affinity blotting. The note with it: tested as the 125I-labelled form.

For experiment [8], the target named is T5, Caspase-7 (Homo sapiens) (UniProt P55210).
T5 sequence (whole entry): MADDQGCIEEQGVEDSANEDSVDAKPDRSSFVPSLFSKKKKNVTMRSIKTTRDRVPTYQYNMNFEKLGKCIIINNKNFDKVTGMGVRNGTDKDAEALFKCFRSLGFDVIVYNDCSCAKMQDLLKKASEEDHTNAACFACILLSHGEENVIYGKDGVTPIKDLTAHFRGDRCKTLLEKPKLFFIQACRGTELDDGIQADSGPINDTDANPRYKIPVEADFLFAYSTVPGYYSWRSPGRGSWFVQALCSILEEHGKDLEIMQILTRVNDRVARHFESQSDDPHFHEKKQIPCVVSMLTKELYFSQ
The experiment can be described thus: Binding affinity to human recombinant caspase 7 assessed as protein labeling by SDS-PAGE based affinity blotting. The note with it: tested as the 125I-labelled form.

For another experiment, the target named is Caspase-8 (Homo sapiens) (UniProt Q14790). The experiment is described as follows: Binding affinity to human recombinant caspase 8 assessed as protein labeling by SDS-PAGE based affinity blotting. The note with it: tested as the 125I-labelled form.
The target in experiment [9] is T1, Legumain (Homo sapiens). The experiment is described as follows: Binding affinity to legumain in human 8.1.6 cells assessed as protein labeling at 1 uM at acidic pH after 30 mins by SDS-PAGE based affinity blotting. The note with it: tested as the 125I-labelled form.
Experiment [10] deals with T3, Caspase-3 (Homo sapiens). The experiment is described as follows: Binding affinity to caspase 3 in human Sh-SY-5Y cells extracts assessed as protein labeling by SDS-PAGE based affinity blotting. In kind it is cell-free.
Experiment [11] deals with T5, Caspase-7 (Homo sapiens). The experiment is described as follows: Binding affinity to caspase 7 in human Sh-SY-5Y cells extracts assessed as protein labeling by SDS-PAGE based affinity blotting. It counts as cell-free.
Experiment [12] addresses T6, Caspase-9 (Homo sapiens) (UniProt P55211).
T6 sequence (whole entry): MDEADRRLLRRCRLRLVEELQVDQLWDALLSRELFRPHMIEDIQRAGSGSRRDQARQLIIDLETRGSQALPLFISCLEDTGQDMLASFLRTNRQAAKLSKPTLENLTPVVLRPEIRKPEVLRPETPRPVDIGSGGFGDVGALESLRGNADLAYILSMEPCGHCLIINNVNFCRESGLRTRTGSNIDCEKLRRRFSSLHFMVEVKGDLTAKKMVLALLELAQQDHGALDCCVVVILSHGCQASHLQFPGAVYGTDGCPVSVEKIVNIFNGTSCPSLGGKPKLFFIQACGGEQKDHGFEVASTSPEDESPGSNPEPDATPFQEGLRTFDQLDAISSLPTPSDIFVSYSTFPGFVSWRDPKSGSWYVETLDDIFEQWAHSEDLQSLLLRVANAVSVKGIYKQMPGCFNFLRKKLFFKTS
The experiment can be described thus: Binding affinity to human recombinant caspase 9 assessed as protein labeling by SDS-PAGE based affinity blotting. As to conditions: tested as the 125I-labelled form.

The target in experiment [13] is T6, Caspase-9 (Homo sapiens). The experiment can be described thus: Binding affinity to caspase 9 in human Sh-SY-5Y cells extracts assessed as protein labeling by SDS-PAGE based affinity blotting. It counts as cell-free.

Calls of active or inactive are those of the source. The calls are words filed in the database; no cut-off is given here. Square brackets hold non-standard residues; d marks the D form. Peptide text beside a SMILES is read from it. * marks the point of attachment. ξ: configuration not given here. AspCH2OBz(2,6-Me2) = Cc1cccc(C)c1C(=O)OCC(=O)[C@H](CC(=O)O)N*; Biotin = O=C1N[C@H]2[C@H](CS[C@H]2CCCCC(=O)*)N1; Tyr(3-I) = N[C@@H](Cc1ccc(O)c(I)c1)C(=O)O; X1 = O=C1N[C@@H]2CSC(CCCCC(=O)*)[C@@H]2N1; ξD = NC(CC(=O)O)C(=O)O; Ahx = NCCCCCC(=O)O; CH2F = FC*

Sequence of Caspase-8 (Homo sapiens) (Q14790 217-374 limits assumed): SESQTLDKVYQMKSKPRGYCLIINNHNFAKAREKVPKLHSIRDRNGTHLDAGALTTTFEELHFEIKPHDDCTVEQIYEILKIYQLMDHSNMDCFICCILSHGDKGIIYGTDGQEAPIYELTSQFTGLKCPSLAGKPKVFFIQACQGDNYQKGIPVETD
Sequence of Caspase-8 (Homo sapiens) (Q14790 385-479 limits assumed): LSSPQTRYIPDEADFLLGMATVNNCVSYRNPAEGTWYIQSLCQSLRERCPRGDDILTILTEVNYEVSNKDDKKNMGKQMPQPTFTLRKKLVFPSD

Take `CC(=O)N[C@@H](CCCCNC(=O)CCCCC1SC[C@H]2NC(=O)N[C@@H]12)C(=O)N[C@@H](Cc1ccc(O)c(I)c1)C(=O)NCCCCCC(=O)N[C@@H](CC(=O)O)C(=O)COC(=O)c1c(C)cccc1C` (stereo not given in full): the outcome on Legumain (Homo sapiens) [1], on Legumain (Mus musculus), at Legumain (Homo sapiens) [2], at Legumain (Homo sapiens) [3], on Legumain (Homo sapiens) [4] and on Legumain (Homo sapiens) [5] was Active. The outcome at Legumain (Homo sapiens) [6], on Caspase-3 (Homo sapiens) [7], at Caspase-6 (Homo sapiens), at Caspase-7 (Homo sapiens) [8], at Caspase-8 (Homo sapiens) and at Legumain (Homo sapiens) [9] was Active.

Regarding `COC(=O)CC(NC(=O)[C@H](C)NC(=O)[C@@H](NC(=O)CCCCCNC(=O)CCCC[C@@H]1SC[C@@H]2NC(=O)N[C@@H]21)C(C)C)C(=O)CF` (stereo partly drawn) ({Biotin-Ahx}-Val-Ala-[ξD](OMe)-CH2F), the result on Caspase-3 (Homo sapiens) [10] and at Caspase-7 (Homo sapiens) [11] was Active.

Turning to `CC(=O)N[C@@H](CCCCNC(=O)CCCCC1SC[C@H]2NC(=O)N[C@@H]12)C(=O)N[C@@H](Cc1ccc(O)c(I)c1)C(=O)NCCCCCC(=O)N[C@@H](CCC(=O)O)C(=O)N[C@H](C(=O)N[C@@H](CC(=O)O)C(=O)COC(=O)c1c(C)cccc1C)C(C)C` (stereo not given in full) (Ac-K(X1)[Tyr(3-I)][Ahx]EV-{AspCH2OBz(2,6-Me2)}), the outcome at Caspase-3 (Homo sapiens) [7], on Caspase-7 (Homo sapiens) [8], on Caspase-8 (Homo sapiens), on Caspase-9 (Homo sapiens) [12] and at Caspase-9 (Homo sapiens) [13] was Active. Also, the outcome on Caspase-6 (Homo sapiens) was inactive.

These data come from ChEMBL document CHEMBL1221168, “Activity-based probes that target diverse cysteine protease families” (Nat Chem Biol, 2005).
